SKN-1 block – suppressors of acrylamide-induced Pgst-4::GFP reporter in worms, primary screen, SKN-1 inhibitor project, whole organism, uHTS, GFP/RFP fluorescence ratio, strain VP596 | C. elegans VP596 Pgst-4::GFP/RFP ratio, 24 h | inhibition, % at 21.8 µM | 0.49% of 360,000 active;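 active = interference check ratio from 0.5 to 1.5 plus GFP to RFP signal ratio inhibition reaching or exceeding a fixed threshold, cut at about 30% in these data, passing the limit was not always enough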
MT1-MMP act inh – blockers of MT1-MMP proenzyme processing, primary screen, HT1080 RFP-PRO-GFP cells, GFP/RFP fluorescence; Matrix metalloproteinase-14 (Homo sapiens), P50281; 0.061% of 360,000 active; GFP/RFP ratio change, % at 20 µM; GFP/RFP ratio fluorescence, overnight; percent of plate control window, DMSO zero; AID 651647, 2012;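 active = GFP/RFP ratio change of at least 30% with cell ATP level not reduced by more than half and red fluorescence within 50% of control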
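Compound: 20 µM single dose, 1% DMSO / System: HT1080 RFP-PRO-GFP cells / Controls: DMSO and RFP-L50D-GFP cell wells / Read-out basis: GFP/RFP fluorescence ratio / Schedule: overnight compound exposure at 37 °C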
MsrA inh – bovine MsrA enzyme inhibitors, primary screen, biochemical, absorbance, HTS. 0.75% of 360,000 active. inhibition, % at 15.5 µM. Methionine sulfoxide reductase A (Bos taurus). purified bovine MsrA, absorbance read-out. AID 651718, 2012;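 also: 0% = vehicle wells with enzyme and 100% = reference inhibitor wells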
p-CIP stab down – p/CIP-EGFP fusion destabilizers, primary screen, fluorescence, F442A cells; Q05BA5; 16 h; decrease of EGFP signal, % at 10 µM; 0.01% of 290,000 active; AID 1984, 2009;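 active = EGFP signal decrease of at least 30% at 10 µM or well 3 SD below plate mean, unless failing retest; inactive = the rest, including hits failing retest or dose response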
Target sequence (Q05BA5 1-1403): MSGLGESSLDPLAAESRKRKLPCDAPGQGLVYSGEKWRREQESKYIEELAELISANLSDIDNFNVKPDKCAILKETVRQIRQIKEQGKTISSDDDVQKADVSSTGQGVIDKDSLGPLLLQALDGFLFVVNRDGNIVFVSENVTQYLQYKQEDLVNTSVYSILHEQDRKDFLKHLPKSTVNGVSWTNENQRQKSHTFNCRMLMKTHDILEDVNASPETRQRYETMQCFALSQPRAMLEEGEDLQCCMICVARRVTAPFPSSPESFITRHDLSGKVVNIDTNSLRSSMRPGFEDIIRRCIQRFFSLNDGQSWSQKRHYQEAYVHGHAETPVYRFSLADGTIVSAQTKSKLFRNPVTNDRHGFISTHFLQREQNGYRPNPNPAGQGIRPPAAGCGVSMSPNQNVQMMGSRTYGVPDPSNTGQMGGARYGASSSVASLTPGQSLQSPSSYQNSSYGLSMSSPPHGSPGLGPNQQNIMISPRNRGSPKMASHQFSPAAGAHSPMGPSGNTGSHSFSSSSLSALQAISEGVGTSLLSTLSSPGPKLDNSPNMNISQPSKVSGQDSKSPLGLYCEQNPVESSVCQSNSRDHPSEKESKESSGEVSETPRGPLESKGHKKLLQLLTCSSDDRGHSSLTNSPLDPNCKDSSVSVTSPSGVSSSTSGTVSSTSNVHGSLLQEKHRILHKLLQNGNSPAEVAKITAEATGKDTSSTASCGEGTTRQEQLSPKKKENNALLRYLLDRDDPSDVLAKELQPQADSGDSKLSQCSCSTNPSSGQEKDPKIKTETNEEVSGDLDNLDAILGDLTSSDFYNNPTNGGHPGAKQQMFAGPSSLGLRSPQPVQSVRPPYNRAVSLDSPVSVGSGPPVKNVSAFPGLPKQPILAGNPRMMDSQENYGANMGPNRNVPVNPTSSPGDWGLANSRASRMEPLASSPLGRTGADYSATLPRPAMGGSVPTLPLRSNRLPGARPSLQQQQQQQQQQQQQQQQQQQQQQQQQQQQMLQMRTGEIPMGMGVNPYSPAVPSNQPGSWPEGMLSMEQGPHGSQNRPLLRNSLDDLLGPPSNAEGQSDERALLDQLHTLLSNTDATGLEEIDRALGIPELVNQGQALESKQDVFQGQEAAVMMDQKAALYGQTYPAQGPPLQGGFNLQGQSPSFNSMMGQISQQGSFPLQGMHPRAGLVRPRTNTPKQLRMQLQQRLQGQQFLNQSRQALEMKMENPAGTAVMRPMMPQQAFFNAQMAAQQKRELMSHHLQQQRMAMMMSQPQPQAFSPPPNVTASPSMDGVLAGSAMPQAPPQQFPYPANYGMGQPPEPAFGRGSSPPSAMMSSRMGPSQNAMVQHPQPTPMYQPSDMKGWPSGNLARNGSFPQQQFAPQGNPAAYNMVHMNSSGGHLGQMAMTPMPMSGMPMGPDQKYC
bovine MsrA act – bovine MsrA enzyme activators, primary screen, biochemical, absorbance, HTS; activation, % at 10.6 µM; 0.3% of 360,000 active; purified bovine MsrA, absorbance read-out; Methionine sulfoxide reductase A (Bos taurus); in the data active = activation above about 7.5%;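 also: 0% = vehicle and 100% = reference activator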
MsrA inh confirm – bovine MsrA inhibitors, retest, confirmation, biochemical, absorbance, HTS; shares compounds with MsrA inh; inhibition, % at 15.5 µM; 41% of 2,300 active; purified bovine MsrA, absorbance read-out;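 also: coupled to thioredoxin reductase with NADPH and selenocystamine and DMSO as substrate; 0% = vehicle only and 100% = full effect of reference inhibitor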
* marks the source's active call; other numbers are inactive results; x = not tested or not shown. An excerpt weighted towards active compounds, which were near 1.6% of everything screened. Rule as the data show it, unless noted: active = inhibition above about 4.5%; inactive = the rest.

SMILES	SKN-1 block	MT1-MMP act inh	MsrA inh	p-CIP stab down	bovine MsrA act	MsrA inh confirm
Clc1ccc(-c2nnc(SCc3nc4ccccc4[nH]3)o2)c(Cl)c1	-6	-8	-1	-3	-7	x
COC(=O)c1cccc(S(=O)(=O)N2CCC(c3nc4ccccc4o3)CC2)c1	5	8	-1	-5	-9	x
CC(C)Cc1nc(SCC(=O)N2CCCC2)c2c(=O)n(C)c(=O)n(C)c2n1	2	2	8.0*	1	-2	7.2*
O=C(Nc1nnc(/C=C/c2ccccc2)s1)c1ccco1	7	0	5.8*	-4	-6	4
CCN(C(=O)CSc1nc2nc(C)cc(C)n2n1)c1ccccc1	6	1	4.8*	-7	-2	2
Cc1ccccc1-c1nnc(-c2cccc3ccccc23)o1	18	-5	0	x	-2	x
COc1ccc(C(=O)NCc2ccc(Cl)c(Cl)c2)cc1OC	3	-12	0	-1	-2	x
C=CCn1c(-c2ccccc2)cc(SC)c(C#N)c1=O	0	-6	0	-4	-4	x
CCN(CC)CCn1c(-c2ccccc2)nc(=S)c2c1CC(C)(C)OC2	-41	4	6.3*	-3	-6	4
CCOC(=O)N/N=C/c1ccc(N(CC)CC)cc1O	-1	5	6.1*	-1	-7	6.3*
CCN(CC)C(=O)c1ncn2c1C(=O)NC[C@@H]2C	x	x	1	x	x	x
Nc1ccccc1NC(=O)c1ccccc1	-10	10	0	-18	-11	x
Cc1nc2ccc(NC(=O)c3cc([N+](=O)[O-])cc([N+](=O)[O-])c3Cl)cc2s1	5	5	5.5*	-4	2	2
O=[N+]([O-])c1ccc(OS(=O)(=O)Cc2ccccc2)cc1	-3	0	2	1	-2	x
O=C(N/N=C/c1ccc([N+](=O)[O-])cc1)c1ccc2nc[nH]c2c1	13	6	5.6*	-2	-1	4.8*
Cn1c(/C=N/Nc2nc3ccccc3[nH]2)nc2ccccc21	13	12	4.9*	-1	-1	5.0*
CCCCn1c2nc3ccccc3nc2c2c(=O)n(CCC)cnc21	-2	2	0	1	-2	x
COc1cc(/C=N/N=C2/SCC(=O)N2c2ccc(O)cc2)ccc1O	-12	0	5.6*	-14	-6	4.6*
CN1CCc2c(sc3c2C(=O)NC(c2cn(Cc4ccccc4)c4ccccc24)N3)C1 (stereo not drawn)	6	-51	5.5*	-16	-8	0
COc1cccc(/C=N/Nc2ncnc(Cl)c2N)c1O	-12	-6	5.7*	0	-7	5.2*
O=C(N/N=C/C=C/c1ccccc1)c1ccncc1	-16	-6	8.0*	4	-1	6.9*
COc1cc(C=NN=c2sc3ccccc3n2C)ccc1OCCO	x	x	3	x	x	x
Cc1c(C(=O)O)cccc1-c1ccc(C=O)o1	2	1	5.0*	-5	-6	3
C[n+]1ccccc1/C=C/c1ccc([N+](=O)[O-])cc1	-4	-3	6.0*	-31	-3	6.8*
COC(=O)C1=C(C)N(Cc2ccc(C(F)(F)F)cc2)C(=NCc2ccccc2)NC1c1ccccc1 (stereo not drawn)	x	x	-3	x	x	x
O=C(Nc1ccc(C(=O)O)cc1)/C(=C\C=C\c1ccccc1)NC(=O)c1ccccc1Br	-7	6	8.7*	-10	-12	6.4*
O=C(O)CCCC[n+]1ccccc1	x	x	1	x	x	x
O=C(N/N=C/c1ccc([N+](=O)[O-])cc1)c1[nH]ncc1Br	-2	3	4.9*	0	-11	3
COC(=O)N1Cc2ccnnc2CC1c1ccccc1-c1ccc(OC)cc1 (stereo not drawn)	x	x	1	x	x	x

From PubChem BioAssay
